Test results taken from ChEMBL document CHEMBL4138139, “Discovery of VU6005649, a CNS Penetrant mGlu7/8 Receptor PAM Derived from a Series of Pyrazolo[1,5-a]pyrimidines” (ACS Med Chem Lett, 2017).

What was measured:
Cytochrome P450 1A2 = target: T1, Cytochrome P450 1A2 (Homo sapiens, UniProt P05177); test: Inhibition of CYP1A2 in human liver microsomes using phenacetin as substrate preincubated for 15 mins followed by NADPH addition measured after 8 mins by LC-MS/MS analysis; format: ADME
T1 sequence (P05177 whole entry): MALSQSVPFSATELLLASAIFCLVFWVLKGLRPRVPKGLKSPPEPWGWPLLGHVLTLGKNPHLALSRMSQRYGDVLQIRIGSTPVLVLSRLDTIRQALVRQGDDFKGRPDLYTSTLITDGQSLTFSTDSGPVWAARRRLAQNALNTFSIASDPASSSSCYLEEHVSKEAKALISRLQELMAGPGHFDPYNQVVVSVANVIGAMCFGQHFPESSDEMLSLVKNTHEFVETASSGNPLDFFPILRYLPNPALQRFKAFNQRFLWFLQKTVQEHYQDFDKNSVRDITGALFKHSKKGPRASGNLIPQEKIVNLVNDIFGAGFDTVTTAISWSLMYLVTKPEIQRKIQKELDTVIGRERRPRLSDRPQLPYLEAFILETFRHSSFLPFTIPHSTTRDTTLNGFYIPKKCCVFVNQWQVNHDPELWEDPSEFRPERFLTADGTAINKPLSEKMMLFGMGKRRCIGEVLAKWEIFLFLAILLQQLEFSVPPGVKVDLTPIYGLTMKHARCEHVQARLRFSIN

Cytochrome P450 2C9 = Cytochrome P450 2C9 (Homo sapiens, UniProt P11712); test: Inhibition of CYP2C9 in human liver microsomes using diclofenac as substrate preincubated for 15 mins followed by NADPH addition measured after 8 mins by LC-MS/MS analysis; format: ADME
[1] = target: Metabotropic glutamate receptor 2 (Rattus norvegicus, UniProt P31421); test: Positive allosteric modulation of rat mGlu2 receptor expressed in HEK cells assessed as increase in glutamate-induced calcium flux incubated for 142 secs followed by glutamate addition measured after 120 secs by Fluo4-AM dye based fluorescence assay; format: functional, cell-based
[2] = target: Adenosine receptor A2a (Homo sapiens) (UniProt P29274); test: Displacement of [3H] CGS-21680 from full length human recombinant A2a receptor expressed in HEK293 cell membranes at 10 uM after 90 mins by scintillation counting method relative to control
How it was run: (§1)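 Single-concentration screen at 10 μM in an outsourced profiling panel of 68 GPCRs, ion channels and transporters. Activity read out as percent inhibition of specific radioligand binding.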

[3] = target: Adenosine receptor A3 (Homo sapiens) (UniProt P0DMS8); test: Displacement of [125I] AB-MECA from full length human recombinant A3 receptor expressed in CHOK1 cell membranes at 10 uM after 60 mins by scintillation counting method relative to control; how it was run: as §1
[4] = target: D(1A) dopamine receptor (Homo sapiens) (UniProt P21728); test: Displacement of [3H] SCH-23390 from recombinant human D1 receptor expressed in CHO cell membranes at 10 uM after 120 mins by scintillation counting method relative to control; how it was run: as §1
[5] = target: D(3) dopamine receptor (Homo sapiens) (UniProt P35462); test: Displacement of [3H] spiperone from recombinant human D3 receptor expressed in CHO cell membranes at 10 uM after 120 mins by scintillation counting method relative to control
How it was run: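 Single-concentration screen at 10 μM within a commercial lead-profiling panel of 68 GPCRs, ion channels and transporters. Activity read as percent inhibition of specific radioligand binding to each target.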

[6] = target: Endothelin receptor type B (Homo sapiens) (UniProt P24530); test: Displacement of [125I] endothelin-1 from recombinant human ETB receptor expressed in CHOK1 cell membranes at 10 uM after 120 mins by scintillation counting method relative to control; how it was run: as §1
[7] = target: Histamine H2 receptor (Homo sapiens) (UniProt P25021); test: Displacement of [125I] aminopotentidine from recombinant human H2 receptor expressed in CHOK1 cell membranes at 10 uM after 120 mins by scintillation counting method relative to control; how it was run: as §1
[8] = target: Muscarinic acetylcholine receptor M3 (Homo sapiens) (UniProt P20309); test: Displacement of [3H] N-methylscopolamine from recombinant human M3 receptor expressed in CHOK1 cell membranes at 10 uM after 120 mins by scintillation counting method relative to control; how it was run: as §1
[9] = target: Delta-type opioid receptor (Homo sapiens) (UniProt P41143); test: Displacement of [3H] naltrindole from recombinant human delta opioid receptor expressed in HEK293 cell membranes at 10 uM after 60 mins by scintillation counting method relative to control; how it was run: as §1
[10] = target: Platelet-activating factor receptor (Homo sapiens) (UniProt P25105); test: Displacement of [3H] PAF from human platelet activating factor receptor at 10 uM after 180 mins by scintillation counting method relative to control; how it was run: as §1
[11] = target: Prostaglandin E2 receptor EP4 subtype (Homo sapiens) (UniProt P35408); test: Displacement of [3H] prostaglandin E2 from recombinant human EP4 receptor expressed in rat Chem1 cell membranes at 10 uM measured after 120 mins by scintillation counting method relative to control; how it was run: as §1
[12] = target: 5-hydroxytryptamine receptor 1A (Homo sapiens) (UniProt P08908); test: Displacement of [3H] 8-OH-DPAT from full length human recombinant 5-HT1A receptor expressed in CHOK1 cell membranes at 10 uM after 60 mins by scintillation counting method relative to control; how it was run: as §1
Rattus norvegicus [13] = organism: Rattus norvegicus; test: Displacement of [3H] muscimol from Wistar rat central GABAA at 10 uM measured after 10 mins by scintillation counting method relative to control; how it was run: as §1
[14] = target: Glutamate NMDA receptor (Rattus norvegicus) (UniProt P35439+Q00959+Q00960+Q00961+Q62645+Q8VHN2+Q9R1M7); test: Displacement of [3H] CGP-39653 from NMDA in Wistar rat cerebral cortical membranes at 10 uM measured after 20 mins by scintillation counting method relative to control; how it was run: as §1
Mesocricetus auratus = organism: Mesocricetus auratus; test: Displacement of [3H] glyburide from KATP in syrian hamster HIT-T15 cell membranes at 10 uM after 120 mins by scintillation counting method relative to control; how it was run: as §1
Mus musculus = organism: Mus musculus; test: Displacement of [3H] PDBu from phorbol ester receptor in ICR mouse brain membranes at 10 uM after 60 mins by scintillation counting method relative to control; format: cell membranes; conditions: Membrane; how it was run: as §1
Rattus norvegicus [15] = organism: Rattus norvegicus; test: Displacement of [3H] Idazoxan from imidazoline I2 receptor in Wistar rat brain membranes at 10 uM after 30 mins by scintillation counting method relative to control; format: cell membranes; conditions: Membrane; how it was run: as §1
[16] = target: L-type calcium channel, benzothiazepine site (Rattus norvegicus, UniProt P22002+P27732+Q02485); test: Inhibition of rat L-type calcium channel benzothiazepine site at 10 uM relative to control; format: protein assay
[17] = target: Metabotropic glutamate receptor 3 (Rattus norvegicus, UniProt P31422); test: Negative allosteric modulation of rat mGlu3 receptor expressed in HEK cells harboring GIRK channel assessed as decrease in glutamate-induced thallium flux incubated for 142 secs followed by glutamate addition measured after 120 secs by Fluo4-AM dye based fluorescence assay; format: functional, cell-based
[18] = target: Metabotropic glutamate receptor 6 (Homo sapiens, UniProt O15303); test: Negative allosteric modulation of human mGlu6 receptor expressed in HEK cells harboring GIRK channel assessed as decrease in glutamate-induced thallium flux incubated for 142 secs followed by glutamate addition measured after 120 secs by Fluo4-AM dye based fluorescence assay; format: functional, cell-based

Metabotropic glutamate receptor 3, sequence (P31422 whole entry): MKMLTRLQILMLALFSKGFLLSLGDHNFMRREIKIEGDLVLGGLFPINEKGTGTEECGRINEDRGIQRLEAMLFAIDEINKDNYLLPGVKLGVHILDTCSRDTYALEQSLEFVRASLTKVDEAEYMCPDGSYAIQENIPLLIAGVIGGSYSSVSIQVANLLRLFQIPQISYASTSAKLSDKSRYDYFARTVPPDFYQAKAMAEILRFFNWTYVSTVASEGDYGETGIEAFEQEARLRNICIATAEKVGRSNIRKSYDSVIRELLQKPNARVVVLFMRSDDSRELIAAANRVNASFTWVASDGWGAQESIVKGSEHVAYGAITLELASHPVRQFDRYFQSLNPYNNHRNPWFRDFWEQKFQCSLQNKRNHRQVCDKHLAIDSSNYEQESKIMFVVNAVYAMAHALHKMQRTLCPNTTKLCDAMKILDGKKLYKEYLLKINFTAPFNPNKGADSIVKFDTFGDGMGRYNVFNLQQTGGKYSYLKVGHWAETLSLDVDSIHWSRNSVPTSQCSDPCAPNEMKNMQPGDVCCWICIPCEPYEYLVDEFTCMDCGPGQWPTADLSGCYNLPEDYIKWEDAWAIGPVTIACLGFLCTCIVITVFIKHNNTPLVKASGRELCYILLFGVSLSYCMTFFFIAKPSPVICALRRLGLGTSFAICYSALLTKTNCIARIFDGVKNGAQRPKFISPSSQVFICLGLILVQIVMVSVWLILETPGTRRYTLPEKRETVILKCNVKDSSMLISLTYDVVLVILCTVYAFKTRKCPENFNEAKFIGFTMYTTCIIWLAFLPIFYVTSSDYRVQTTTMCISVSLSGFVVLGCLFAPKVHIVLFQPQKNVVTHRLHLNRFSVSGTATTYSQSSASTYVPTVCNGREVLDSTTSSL
D(3) dopamine receptor (Homo sapiens), sequence (P35462 whole entry): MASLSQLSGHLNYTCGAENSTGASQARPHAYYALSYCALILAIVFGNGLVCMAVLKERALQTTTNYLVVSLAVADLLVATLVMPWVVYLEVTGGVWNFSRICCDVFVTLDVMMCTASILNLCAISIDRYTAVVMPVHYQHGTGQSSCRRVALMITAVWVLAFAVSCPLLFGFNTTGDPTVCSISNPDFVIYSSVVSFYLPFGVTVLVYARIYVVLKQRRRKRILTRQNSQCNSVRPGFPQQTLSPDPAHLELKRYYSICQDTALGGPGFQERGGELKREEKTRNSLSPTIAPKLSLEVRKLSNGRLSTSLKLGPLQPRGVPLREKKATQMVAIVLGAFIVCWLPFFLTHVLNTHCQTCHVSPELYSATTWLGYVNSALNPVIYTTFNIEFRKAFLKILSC
D(1A) dopamine receptor (Homo sapiens), sequence (P21728 whole entry): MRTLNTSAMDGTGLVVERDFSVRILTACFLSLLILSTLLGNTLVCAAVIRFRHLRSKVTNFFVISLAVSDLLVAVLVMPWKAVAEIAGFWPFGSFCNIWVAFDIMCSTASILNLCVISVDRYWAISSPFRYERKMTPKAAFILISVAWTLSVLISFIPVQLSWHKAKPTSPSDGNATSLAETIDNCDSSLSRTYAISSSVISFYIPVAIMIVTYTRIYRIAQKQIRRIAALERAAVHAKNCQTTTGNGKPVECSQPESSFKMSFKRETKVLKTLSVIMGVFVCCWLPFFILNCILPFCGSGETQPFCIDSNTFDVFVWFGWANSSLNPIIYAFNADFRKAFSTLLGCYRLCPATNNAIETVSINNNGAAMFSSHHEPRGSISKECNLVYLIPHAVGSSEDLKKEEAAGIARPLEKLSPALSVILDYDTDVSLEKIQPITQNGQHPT
Adenosine receptor A3 (Homo sapiens), sequence (P0DMS8 whole entry): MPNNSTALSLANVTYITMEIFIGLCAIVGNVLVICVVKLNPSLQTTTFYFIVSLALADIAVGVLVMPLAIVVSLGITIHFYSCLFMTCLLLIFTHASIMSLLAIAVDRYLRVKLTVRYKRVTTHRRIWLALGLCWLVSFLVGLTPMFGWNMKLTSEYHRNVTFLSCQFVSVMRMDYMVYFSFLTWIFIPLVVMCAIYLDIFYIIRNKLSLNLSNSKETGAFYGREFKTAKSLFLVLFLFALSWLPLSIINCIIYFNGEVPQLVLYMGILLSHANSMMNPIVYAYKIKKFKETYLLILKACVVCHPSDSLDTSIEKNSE
Adenosine receptor A2a (Homo sapiens), sequence (P29274 whole entry): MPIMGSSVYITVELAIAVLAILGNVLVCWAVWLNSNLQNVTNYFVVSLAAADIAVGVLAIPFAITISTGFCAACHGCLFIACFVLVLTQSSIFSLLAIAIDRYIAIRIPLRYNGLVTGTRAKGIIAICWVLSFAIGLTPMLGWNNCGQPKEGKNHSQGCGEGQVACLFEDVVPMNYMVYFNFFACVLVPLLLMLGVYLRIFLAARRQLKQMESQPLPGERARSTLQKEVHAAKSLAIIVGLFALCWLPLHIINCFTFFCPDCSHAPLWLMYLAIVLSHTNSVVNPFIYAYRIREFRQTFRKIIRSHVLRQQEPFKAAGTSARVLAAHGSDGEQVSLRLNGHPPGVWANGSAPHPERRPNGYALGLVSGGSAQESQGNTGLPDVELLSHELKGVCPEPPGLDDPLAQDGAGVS
Cytochrome P450 2C9, sequence (P11712 whole entry): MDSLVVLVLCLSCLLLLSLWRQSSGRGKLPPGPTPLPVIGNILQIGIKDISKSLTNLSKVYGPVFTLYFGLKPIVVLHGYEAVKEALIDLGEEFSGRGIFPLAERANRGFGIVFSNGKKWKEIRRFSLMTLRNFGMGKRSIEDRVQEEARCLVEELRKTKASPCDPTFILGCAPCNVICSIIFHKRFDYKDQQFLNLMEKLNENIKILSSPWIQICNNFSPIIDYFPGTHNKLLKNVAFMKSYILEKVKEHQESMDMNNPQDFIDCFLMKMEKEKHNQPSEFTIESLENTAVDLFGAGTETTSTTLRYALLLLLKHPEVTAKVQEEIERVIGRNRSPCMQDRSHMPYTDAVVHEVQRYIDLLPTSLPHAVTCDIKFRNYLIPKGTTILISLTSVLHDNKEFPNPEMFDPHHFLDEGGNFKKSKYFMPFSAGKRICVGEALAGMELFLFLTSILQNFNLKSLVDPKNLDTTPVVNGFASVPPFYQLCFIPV
Metabotropic glutamate receptor 2, sequence (P31421 whole entry): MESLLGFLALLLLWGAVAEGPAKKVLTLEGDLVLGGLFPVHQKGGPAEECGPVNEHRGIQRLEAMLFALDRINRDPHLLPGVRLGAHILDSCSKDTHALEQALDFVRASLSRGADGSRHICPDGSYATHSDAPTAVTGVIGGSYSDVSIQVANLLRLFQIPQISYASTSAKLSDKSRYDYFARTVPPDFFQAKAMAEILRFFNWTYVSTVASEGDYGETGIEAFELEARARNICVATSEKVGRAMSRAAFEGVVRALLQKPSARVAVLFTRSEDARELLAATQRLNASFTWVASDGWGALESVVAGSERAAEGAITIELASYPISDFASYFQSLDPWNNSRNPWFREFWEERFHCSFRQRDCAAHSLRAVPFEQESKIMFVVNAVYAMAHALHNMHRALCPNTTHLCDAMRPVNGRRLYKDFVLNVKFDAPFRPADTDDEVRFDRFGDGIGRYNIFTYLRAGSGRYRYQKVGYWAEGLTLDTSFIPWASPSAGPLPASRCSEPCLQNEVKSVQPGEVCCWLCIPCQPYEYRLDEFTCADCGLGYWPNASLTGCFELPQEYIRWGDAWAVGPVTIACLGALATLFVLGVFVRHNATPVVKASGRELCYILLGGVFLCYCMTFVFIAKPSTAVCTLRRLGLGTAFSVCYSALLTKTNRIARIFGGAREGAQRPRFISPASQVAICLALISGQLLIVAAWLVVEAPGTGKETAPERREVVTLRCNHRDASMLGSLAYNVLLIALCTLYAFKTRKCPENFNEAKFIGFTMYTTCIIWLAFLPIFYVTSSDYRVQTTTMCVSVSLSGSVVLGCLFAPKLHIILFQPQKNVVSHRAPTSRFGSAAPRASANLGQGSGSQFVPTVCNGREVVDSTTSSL
Prostaglandin E2 receptor EP4 subtype (Homo sapiens), sequence (P35408 whole entry): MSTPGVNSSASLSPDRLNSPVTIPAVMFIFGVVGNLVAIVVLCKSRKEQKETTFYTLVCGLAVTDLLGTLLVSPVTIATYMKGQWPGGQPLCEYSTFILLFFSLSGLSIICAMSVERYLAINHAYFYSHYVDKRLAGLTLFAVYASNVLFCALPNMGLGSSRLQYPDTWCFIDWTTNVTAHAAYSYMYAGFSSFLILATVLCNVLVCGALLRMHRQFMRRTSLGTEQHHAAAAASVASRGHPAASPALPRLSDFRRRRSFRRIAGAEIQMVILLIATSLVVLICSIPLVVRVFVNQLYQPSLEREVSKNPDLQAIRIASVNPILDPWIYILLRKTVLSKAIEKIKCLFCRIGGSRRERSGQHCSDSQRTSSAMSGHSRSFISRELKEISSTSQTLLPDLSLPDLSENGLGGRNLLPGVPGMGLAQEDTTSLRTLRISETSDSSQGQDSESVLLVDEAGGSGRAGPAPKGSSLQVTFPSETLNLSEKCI
Platelet-activating factor receptor (Homo sapiens), sequence (P25105 whole entry): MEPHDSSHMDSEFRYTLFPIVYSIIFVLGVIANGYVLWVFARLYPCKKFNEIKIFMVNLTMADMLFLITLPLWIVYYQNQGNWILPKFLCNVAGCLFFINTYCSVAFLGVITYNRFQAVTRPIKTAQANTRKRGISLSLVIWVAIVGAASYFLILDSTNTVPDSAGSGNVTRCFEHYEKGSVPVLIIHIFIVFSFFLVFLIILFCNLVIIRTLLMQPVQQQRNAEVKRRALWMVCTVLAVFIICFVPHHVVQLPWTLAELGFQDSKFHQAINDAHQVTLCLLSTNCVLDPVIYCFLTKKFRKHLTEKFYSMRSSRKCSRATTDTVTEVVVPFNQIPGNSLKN

## COc1ccc(-c2c(C)nn3c(C(F)(F)F)cc(C)nc23)c(F)c1F
Cytochrome P450 1A2
  IC50: 3.08 µM
Cytochrome P450 2C9
  IC50: 24.7 µM
[1]
  EC50: > 10 µM
[2]
  inhibition: < 50%
[3]
  inhibition: < 50%
[4]
  inhibition: < 50%
[5]
  inhibition: < 50%
[6]
  inhibition: < 50%
[7]
  inhibition: < 50%
[8]
  inhibition: < 50%
[9]
  inhibition: < 50%
[10]
  inhibition: < 50%
[11]
  inhibition: < 50%
[12]
  inhibition: < 50%
Rattus norvegicus [13]
  inhibition: < 50%
[14]
  inhibition: < 50%
Mesocricetus auratus
  inhibition: < 50%
Mus musculus
  inhibition: < 50%
Rattus norvegicus [15]
  inhibition: < 50%
[16]
  inhibition at 10 µM: < 50%
[17]
  IC50: > 10 µM
[18]
  IC50: > 10 µM
